An excerpt weighted towards active compounds, which were near 3% of everything screened.
NSD2 inh – inhibitors of human histone methyltransferase NSD2. NSD2 peptide methylation, AlphaScreen, 120 min. inhibition, % at 12.5 µM. 0.54% of 310,000 active. AID 743445; in the data active means inhibition above about 50%
Wnt bcat act – activators of Wnt/beta-catenin signaling; Wnt/beta-catenin reporter cell assay, activator, plate reader; 1.2% of 300,000 active; AID 743398; activation, % at 9.35 µM; in the data active means activation above about 30%, passing the limit was not always enough; inconclusive means no clear call, values can overlap the other calls
MITF act – activators of MITF-driven TRPM1 promoter activity in SK-MEL-5 cells; activation, % at 12.5 µM; SK-MEL-5 TRPM1-promoter luciferase, 24 h; % of positive control, neutral wells = 0; 0.75% of 300,000 active;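 active means mean activation of at least 80% with every replicate also reaching 80%; inconclusive means mean reaches 80% but some replicate falls short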
XiGFP reactiv – activators of X-chromosome reactivation in mouse fibroblasts; XiGFP mouse fibroblasts, % GFP-positive cells imaging, 3 d; cells co-treated with 5-aza-dC sensitizer; scaled so ellipticine positive control = 100%; activation, % at 7.58 µM; 0.055% of 360,000 active;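 active means mean normalized replicate activation at least 10% and every replicate at or above 10%; inconclusive means only one of the two criteria met; inactive means mean below 10% and not all replicates reach 10%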
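Material: SV40-immortalized XiGFP fibroblast cells, line 68-5-11 | Buffer or medium: DMEM containing 5-aza-dC | Dosing: One concentration, pinned | Times: 3 d treatment, 15 min room-temperature fixation | Controls: Ellipticine 6 µM positive control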
esBAF inh – blocks esBAF chromatin remodeling in mouse ES cells. Bmi1-luciferase knock-in reporter, 24 h; 100% = twice the neutral-well signal. AID 602393. 2% of 350,000 active. reporter increase, % at 12.5 µM; in the data active means activation above about 40%; inconclusive means no clear call, values can overlap the other calls;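 further: a rise in the Bmi1 reporter signal indicates esBAF inhibition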
CASP6 VEID inh – inhibitors of human caspase-6. purified caspase-6, Z-VEID-R110 cleavage fluorescence. inhibition, % at 12.5 µM. 0.53% of 350,000 active. AID 686996;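 active means mean inhibition across replicates at least about 35%, with every replicate also reaching that limit, limit read from the data; inconclusive means only one of the two criteria met; inactive means neither criterion met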
Target sequence (P55212 24-179 limits assumed): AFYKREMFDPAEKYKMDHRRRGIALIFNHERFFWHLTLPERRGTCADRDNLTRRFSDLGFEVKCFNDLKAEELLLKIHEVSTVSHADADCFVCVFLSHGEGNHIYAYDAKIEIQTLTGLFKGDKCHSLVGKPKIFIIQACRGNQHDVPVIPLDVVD
Target sequence (P55212 194-293 limits assumed): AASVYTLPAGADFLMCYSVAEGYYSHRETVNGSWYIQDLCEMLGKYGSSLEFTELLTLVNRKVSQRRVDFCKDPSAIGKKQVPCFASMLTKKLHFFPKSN
Of the large screens only hits and unclear results are named; the others gave an inactive call.

COc1ccc(/C=C/C(=O)Nc2ccc(N3CCOCC3)cc2)cc1	none (no result: Wnt bcat act, esBAF inh, CASP6 VEID inh)
COc1ccc2c3c(n(C)c2c1)[C@@H](CO)N(C(=O)CC1CC1)CC31CCN(Cc2ccncc2)CC1	none (no result: NSD2 inh, Wnt bcat act, MITF act, esBAF inh)
Cn1/c(=N/NC(=O)c2ccccc2Br)sc2ccccc21	Wnt bcat act 51.0 (no result: esBAF inh)
Cc1ccc(-c2nc3ccccc3c(=O)o2)cc1	none
Cc1cc(NS(=O)(=O)c2ccc(NC(=O)COc3ccccc3[N+](=O)[O-])cc2)no1	CASP6 VEID inh 73.6
O=C(Nc1ccc2nc(-c3ccccc3)[nH]c2c1)c1ccco1	Wnt bcat act 54, esBAF inh 54 (no result: MITF act, XiGFP reactiv, CASP6 VEID inh)
O=C(/C=C/c1ccc(N2CCCCC2)c([N+](=O)[O-])c1)c1ccc(O)cc1	Wnt bcat act inconclusive, esBAF inh 60.3
c1ccc(OCc2nc3ccccc3[nH]2)cc1	Wnt bcat act 62, esBAF inh 51 (no result: MITF act, XiGFP reactiv, CASP6 VEID inh)
Cc1nc2c(ccc3nc(NC(=O)C4CC4)sc32)s1	esBAF inh 67.7
CC=Cc1ccc2n(c1=O)C[C@H]1[C@H](CO)[C@@H](C(=O)N[C@@H](C)c3ccccc3)[C@@H]2N1Cc1cccnc1 (mixture of isomers)	none (no result: NSD2 inh, Wnt bcat act, MITF act, CASP6 VEID inh)
O=C1C(=Cc2ccncc2)CCCc2ccccc21	none (no result: MITF act)
CN(C)CC(=O)N1CC2(C1)[C@H](c1ccccc1)[C@H](CO)N2C(=O)C1CCC1	none (no result: NSD2 inh, Wnt bcat act, MITF act, esBAF inh)
O=C(CSCC(=O)N1CCOCC1)Nc1nc(-c2ccc3c(c2)OCO3)cs1	esBAF inh 53.7 (no result: NSD2 inh, MITF act)
CC(=O)N1C[C@H]2[C@@H](c3ccccc31)[C@H](CO)N2C(=O)CC1CC1	none (no result: NSD2 inh, Wnt bcat act, MITF act)
O=C(Nc1ccc(Cl)cc1)Nc1nnc(Cc2ccc([N+](=O)[O-])cc2)s1	Wnt bcat act 48 (no result: esBAF inh)
CCOc1ccccc1OCCOCCOc1ccccc1[N+](=O)[O-]	none (no result: esBAF inh)
Cc1ccsc1/C=N\NC(=O)c1ccc2c(c1)OCO2	Wnt bcat act 39 (no result: MITF act, XiGFP reactiv, CASP6 VEID inh)
COc1ccc(N2CCN(CC(=O)c3ccc(O)c(C)c3O)CC2)cc1	none
CCOc1ccc(/C=C2/SC(=O)NC2=S)cc1	none (no result: Wnt bcat act, XiGFP reactiv, esBAF inh, CASP6 VEID inh)
C[C@@H]1CN([C@H](C)CO)C(=O)c2cc(NC(=O)CCCN(C)C)ccc2O[C@@H](C)CCCCO[C@H]1CN(C)S(=O)(=O)c1ccccc1	none (no result: NSD2 inh, Wnt bcat act, MITF act)
O=C(Nc1ccc(Cl)cc1Cl)c1ccc2c(=O)n3c(nc2c1)CCC3	Wnt bcat act 42.1, MITF act inconclusive, esBAF inh 43.0
COc1ccc2oc3ccccc3c(=O)c2c1	Wnt bcat act 33, esBAF inh 48 (no result: NSD2 inh)
COc1ccc2c3c(n(C)c2c1)[C@@H](CO)N(Cc1cccnc1)CC31CCN(C(=O)c2cccnc2)CC1	none (no result: NSD2 inh, Wnt bcat act, MITF act, esBAF inh)
O=C1c2cc([N+](=O)[O-])cc3cc([N+](=O)[O-])cc(c23)C(=O)N1c1ccccn1	CASP6 VEID inh 48.2 (no result: esBAF inh)
CC(=O)N[C@@H]1CC[C@@H](CCNC(=O)Nc2ccc(C(F)(F)F)cc2)O[C@@H]1CO	none (no result: NSD2 inh, Wnt bcat act, MITF act)
O=C1CN(C(=O)OCc2ccccc2)c2ccccc2N1	esBAF inh 49.5 (no result: XiGFP reactiv, CASP6 VEID inh)
Cc1ccc(S(=O)(=O)N[C@H]2C=C[C@@H](CC(=O)N3CCN(c4ccccc4)CC3)O[C@@H]2CO)cc1	none (no result: NSD2 inh, Wnt bcat act, MITF act)
Cc1ccc(/C=C/C(=O)N2CCCC(C)C2)cc1 (stereo not drawn)	MITF act 88 (no result: esBAF inh)
Cc1ccc(NC(=O)Nc2nnc(Cc3ccc([N+](=O)[O-])cc3)s2)cc1	none (no result: esBAF inh)
Cc1ccc(NC(=O)COc2ccccc2[N+](=O)[O-])nc1	Wnt bcat act 53.9
O=C(Nc1nnc(SCc2ccccc2F)s1)C1=COCCO1	none
Cc1noc(C)c1-c1ccc(C(=O)Nc2ccccc2)c2occc12	esBAF inh 57 (no result: MITF act)
Cc1ccc(C2NNC(=O)C2NC(=O)c2ccccc2)cc1 (stereo not drawn)	esBAF inh 51 (no result: Wnt bcat act, XiGFP reactiv, CASP6 VEID inh)
O=C(NCCC1=CCCCC1)c1cnc2n(c1=O)CCS2	esBAF inh 46.3 (no result: XiGFP reactiv, CASP6 VEID inh)
O=C(NC(=O)N1CCN(c2cccc(Cl)c2)CC1)c1ccc(Cl)cc1	none
Cc1noc(C)c1-c1ccc(C(=O)NC2CCCCC2)c2occc12	esBAF inh 53 (no result: MITF act)
COc1ccc(S(=O)(=O)Nc2cccc3ccc(O)cc23)cc1	none (no result: MITF act, esBAF inh)
O=C(c1ccc2nc(-c3ccco3)c(-c3ccco3)nc2c1)N1CCN(c2ccccc2)CC1	none (no result: Wnt bcat act, XiGFP reactiv, CASP6 VEID inh)
C[C@@H]1CCCCO[C@H](CN(C)S(=O)(=O)c2cccs2)[C@H](C)CN([C@@H](C)CO)C(=O)c2cc(NS(=O)(=O)c3cn(C)cn3)ccc2O1	none (no result: NSD2 inh, Wnt bcat act, MITF act)
C[C@H]1CN([C@@H](C)CO)C(=O)c2cc(NS(=O)(=O)c3ccc(Cl)cc3)ccc2O[C@@H]1CN(C)S(=O)(=O)c1ccc(F)cc1	none (no result: NSD2 inh, Wnt bcat act, MITF act)
CCCCNC(=S)NNC(=O)C1=NN(c2cc(C)ccc2C)C(=O)CC1	none
O=C(Nc1ccc2ccccc2n1)c1ccc(Cl)cc1	Wnt bcat act 44
O=C1NNC(c2ccccc2)=N/C1=C\c1ccccc1Cl	NSD2 inh 93 (no result: MITF act, esBAF inh)
O=C(C[C@H]1C[C@@H]2c3cc(NC(=O)CC4CC4)ccc3O[C@@H]2[C@@H](CO)O1)NCc1ccccc1F	none (no result: NSD2 inh, Wnt bcat act, MITF act)
C[C@H](O)C#Cc1ccc2c(c1)O[C@H](CN(C)Cc1ccc(-c3ccccc3)cc1)[C@H](C)CN([C@@H](C)CO)S2(=O)=O	none (no result: NSD2 inh, Wnt bcat act, MITF act)
Cc1ccc(-c2csc(C(O)c3ccccc3)n2)cc1C (stereo not drawn)	esBAF inh 53 (no result: MITF act)
COc1cccc(NC(=S)Nc2cccc3ccccc23)c1	esBAF inh 55
Cc1cc(Cl)c2oc(C(=O)N3CCN(C4CCS(=O)(=O)C4)CC3)c(C)c2c1 (stereo not drawn)	none
O=C(COc1ccccc1[N+](=O)[O-])NCc1cccnc1	none (no result: esBAF inh, CASP6 VEID inh)
COc1ccc(-c2cc(COc3ccccc3)on2)cc1	none (no result: esBAF inh)
Cc1ccc(OCc2nc(C#N)c(NCc3ccco3)o2)cc1	none (no result: MITF act, XiGFP reactiv, CASP6 VEID inh)
C[C@@H]1C(=O)NCCC=CC[C@H](C)Oc2ccccc2C(=O)N1C (mixture of isomers)	none (no result: NSD2 inh, Wnt bcat act, MITF act, esBAF inh, CASP6 VEID inh)

Source: PubChem
